Data taken from ChEMBL document CHEMBL1127367, “Antiproliferative properties of polyamine analogues: a structure-activity study” (J Med Chem, 1994).
pIC50, pKi: −log10 of the molar value.

How the values were obtained:
[1] = biological target: T1, S-adenosylmethionine decarboxylase proenzyme 1 (Mus musculus) (UniProt P0DMN7); test: Inhibition of S-Adenosyl-methionine decarboxylase (AdoMetDC) activity; assay type: functional; parameters: concentration or dose not given beside the values
T1 sequence (whole entry): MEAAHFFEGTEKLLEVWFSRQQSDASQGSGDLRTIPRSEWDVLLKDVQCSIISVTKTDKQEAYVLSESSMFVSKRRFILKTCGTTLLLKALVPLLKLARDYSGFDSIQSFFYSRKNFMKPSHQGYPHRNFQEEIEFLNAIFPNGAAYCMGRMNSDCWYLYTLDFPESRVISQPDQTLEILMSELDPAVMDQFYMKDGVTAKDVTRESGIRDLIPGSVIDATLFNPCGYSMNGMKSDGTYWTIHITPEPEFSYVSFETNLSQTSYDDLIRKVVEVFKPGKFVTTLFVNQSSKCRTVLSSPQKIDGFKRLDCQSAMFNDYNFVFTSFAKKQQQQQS

[2] = system: L1210; test: Compound was evaluated for its impact on putrescine (Put) levels after 48 hr at concentration 30 uM; assay type: functional, Mus musculus
Method in brief: (§1)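 L1210 suspension cultures were grown in RPMI-1640 with 10% NuSerum, 2% HEPES-MOPS and 1 mM aminoguanidine (37 °C, 5% CO2). Log-phase cells were treated for 48 h, then washed twice in cold RPMI-1640 and pelleted. Pellets were extracted with 0.6 N perchloric acid, and supernatants were held at −20 °C until HPLC. Polyamine levels are given as % of untreated controls.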

[3] = system: L1210; test: Inhibition of radiolabeled spermidine uptake into L1210 cells in vitro.; assay type: functional, cell-based, Mus musculus
[4] = system: L1210; test: Compound level in L1210 cells after 48 hours of incubation at initial concentration of 150 uM is expressed as nmol/10e6 cells; assay type: functional, Mus musculus
Method in brief: (§2)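 Murine L1210 leukemia cells were kept in logarithmic growth as a suspension in RPMI-1640 with 10% NuSerum, 2% HEPES-MOPS buffer and 1 mM aminoguanidine, at 37 °C under 5% CO2. Log-phase cells were exposed to the analogue for 48 h. Intracellular analogue content is reported per 10^6 cells.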

[5] = system: L1210; test: Compound was evaluated for its impact on spermidine levels after 48 hr at concentration 150 uM; assay type: functional, Mus musculus; method in brief: as §1
[6] = biological target: T2, Ornithine decarboxylase (Mus musculus) (UniProt P00860); test: Inhibition of ornithine decarboxylase (ODC) activity; assay type: functional; parameters: concentration or dose not given beside the values
T2 sequence (whole entry): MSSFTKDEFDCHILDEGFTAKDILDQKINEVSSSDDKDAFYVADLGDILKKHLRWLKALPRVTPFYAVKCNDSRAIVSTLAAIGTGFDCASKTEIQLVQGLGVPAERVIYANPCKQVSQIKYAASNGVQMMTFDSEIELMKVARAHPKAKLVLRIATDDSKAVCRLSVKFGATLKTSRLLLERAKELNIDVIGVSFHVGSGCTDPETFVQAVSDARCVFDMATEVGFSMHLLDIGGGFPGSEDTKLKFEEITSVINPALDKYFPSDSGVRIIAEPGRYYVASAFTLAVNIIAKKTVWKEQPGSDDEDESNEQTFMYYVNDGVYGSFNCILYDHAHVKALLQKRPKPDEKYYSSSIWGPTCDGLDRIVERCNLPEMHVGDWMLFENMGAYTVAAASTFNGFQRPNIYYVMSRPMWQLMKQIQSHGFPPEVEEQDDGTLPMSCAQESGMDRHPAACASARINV

[7] = system: L1210; test: Compound was evaluated for its impact on spermine levels after 48 hr at concentration 30 uM; assay type: functional, Mus musculus
Method in brief: (§3)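 Murine L1210 leukemia cells in log-phase suspension (RPMI-1640, 10% NuSerum, 2% HEPES-MOPS, 1 mM aminoguanidine, 37 °C, 5% CO2) exposed to analogue for 48 h. Cells washed twice in cold RPMI-1640, extracted with 0.6 N perchloric acid, and polyamines quantified by HPLC. Spermine is reported as % of untreated control.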

[8] = system: L1210; test: Compound was evaluated for its impact on spermine levels after 48 hr at concentration 150 uM; assay type: functional, Mus musculus; method in brief: as §3
[9] = system: L1210; test: Compound was evaluated for its impact on spermidine levels after 48 hr at concentration 30 uM; assay type: functional, Mus musculus; method in brief: as §1
[10] = system: L1210; test: In vitro inhibition of L1210 growth after 48 hours.; assay type: functional, cell-based; settings: Mus musculus, L1210, 48 h
Method in brief: (§4)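 Log-phase L1210 cultures (0.5–1.0 × 10^5 cells/mL) treated with analogue diluted in sterile water and filter-sterilized. After 48 h, cells were reseeded and grown a further 48 h for the 96 h point. Cells counted by Coulter counter. % growth = (treated − inoculum)/(untreated − inoculum) × 100.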

[11] = system: L1210; test: In vitro inhibition of L1210 growth after 96 hours.; assay type: functional, cell-based; settings: Mus musculus, L1210, 96 h; method in brief: as §4
[12] = biological target: Spermidine/spermine N(1)-acetyltransferase (SAT) (Mus musculus) (UniProt Q6P8J2+P48026); test: […] spermidine/spermine N1-Acetyltransferase (SSAT) activity; assay type: functional; parameters: concentration or dose not given beside the values
[13] = system: L1210; test: Compound level in L1210 cells after 48 hours of incubation at initial concentration of 30 uM is expressed as nmol/10e6 cells; assay type: functional, Mus musculus; method in brief: as §2
[14] = system: L1210; test: Compound was evaluated for its impact on putrescine (Put) levels after 48 hr at concentration 150 uM; assay type: functional, Mus musculus; method in brief: as §1
[15] = system: L1210; test: Compound level in L1210 cells after 48 hours of incubation at initial concentration of 3 uM is expressed as nmol/10e6 cells; assay type: functional, Mus musculus; method in brief: as §2
[16] = system: L1210; test: Compound was evaluated for its impact on spermine levels after 48 hr at concentration 15 uM; assay type: functional, Mus musculus; method in brief: as §3
[17] = system: L1210; test: Compound was evaluated for its impact on spermidine levels after 48 hr at concentration 15 uM; assay type: functional, Mus musculus; method in brief: as §1
[18] = system: L1210; test: Compound was evaluated for its impact on putrescine (Put) levels after 48 hr at concentration 15 uM; assay type: functional, Mus musculus; method in brief: as §1
[19] = system: L1210; test: Compound level in L1210 cells after 48 hours of incubation at initial concentration of 15 uM is expressed as nmol/10e6 cells; assay type: functional, Mus musculus; method in brief: as §2
[20] = system: L1210; test: Compound was evaluated for its impact on spermine levels after 48 hr at concentration 3 uM; assay type: functional, Mus musculus; method in brief: as §3
[21] = system: L1210; test: Compound was evaluated for its impact on putrescine (Put) levels after 48 hr at concentration 3 uM; assay type: functional, Mus musculus; method in brief: as §1
[22] = system: L1210; test: Compound was evaluated for its impact on spermidine levels after 48 hr at concentration 3 uM; assay type: functional, Mus musculus; method in brief: as §1
[23] = system: L1210; test: Compound was evaluated for its impact on spermine […] levels after 48 hr at concentration 100 uM; assay type: functional, Mus musculus; method in brief: as §1
[24] = system: L1210; test: Compound was evaluated for its impact on spermine levels after 48 hr at concentration 500 uM; assay type: functional, Mus musculus
[25] = system: L1210; test: Compound was evaluated for its impact on putrescine (Put) levels after 48 hr at concentration 500 uM; assay type: functional, Mus musculus
[26] = system: L1210; test: Compound was evaluated for its impact on spermidine levels after 48 hr at concentration 500 uM; assay type: functional, Mus musculus
[27] = system: L1210; test: Compound was evaluated for its impact on putrescine (Put) levels after 48 hr at concentration 100 uM; assay type: functional, Mus musculus
[28] = system: L1210; test: Compound was evaluated for its impact on spermidine levels after 48 hr at concentration 100 uM; assay type: functional, Mus musculus
[29] = biological target: T2, Ornithine decarboxylase (Mus musculus); test: Effect of compound on ornithine decarboxylase (ODC)activity expressed as percent of untreated control for ODC (1 uM at 4 h(or 48h))
Method in brief: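 L1210 cells exposed to 1 μM analogue for 4 h, or for 48 h in some cases. ODC activity measured as 14CO2 released from [14C]carboxyl-labeled L-ornithine and expressed as % of untreated control.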

[30] = system: L1210; test: Compound level in L1210 cells after 48 hours of incubation at initial concentration of 500 uM is expressed as nmol/10e6 cells; assay type: functional, Mus musculus; parameters: unit: nmol/10^6 cells
[31] = system: L1210; test: Compound was evaluated for its impact on spermine levels after 48 hr at concentration 100 uM; assay type: functional, Mus musculus
[32] = system: L1210; test: Compound level in L1210 cells after 48 hours of incubation at initial concentration of 100 uM is expressed as nmol/10e6 cells; assay type: functional, Mus musculus; parameters: unit: nmol/10^6 cells

Sequence of Spermidine/spermine N(1)-acetyltransferase (SAT) (Mus musculus) (P48026 whole entry, looked up): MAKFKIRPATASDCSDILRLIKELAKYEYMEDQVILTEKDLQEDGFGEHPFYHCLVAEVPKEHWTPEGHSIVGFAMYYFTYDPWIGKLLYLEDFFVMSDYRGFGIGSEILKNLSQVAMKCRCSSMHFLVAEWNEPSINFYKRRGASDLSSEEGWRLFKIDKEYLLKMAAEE
Sequence of Spermidine/spermine N(1)-acetyltransferase (SAT) (Mus musculus) (Q6P8J2 whole entry, looked up): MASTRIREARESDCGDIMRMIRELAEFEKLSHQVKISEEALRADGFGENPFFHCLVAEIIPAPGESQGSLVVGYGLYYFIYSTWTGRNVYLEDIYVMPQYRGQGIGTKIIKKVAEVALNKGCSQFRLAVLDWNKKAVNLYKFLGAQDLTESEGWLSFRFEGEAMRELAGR

Activity [1] [%] | Activity [6] [%] | pIC50 [10] | pIC50 [11] | Activity [12] [%] | SMILES | pKi [3] | Polyamine [24] [%] | Polyamine [25] [%] | Polyamine [26] [%] | Polyamine [27] [%] | Polyamine [28] [%] | also measured
100 | 100 | < 4.00 | 5.92 | 180 | CC(C)NCCCNCCCNCCCNC(C)C | 4.40 | 53 | 0 | 12 | 10 | 26 | Polyamine [23]: 64%
49 | 6 | < 4.00 | 5.60 | 200 | CNCCCNCCCNCCCNC | 5.25 | 27 | 0 | 3 | 0 | 5 | Activity [30]: 1.84; Polyamine [31]: 36%; Activity [32]: 2.14

More lines, now with the values behind:

SMILES | Activity [1] [%] | Activity [6] [%] | pIC50 [10] | pIC50 [11] | Activity [12] [%] | pKi [3] | Polyamine [24] [%] | Polyamine [25] [%] | Polyamine [26] [%] | Polyamine [27] [%] | Polyamine [28] [%] | also measured
CCNCCCNCCCCNCCCNCC [BIS(ETHYL)SPERMINE] | 28 | 3 | 4.52 | 6.74 | 460 | 5.80 | – | – | – | – | – | Polyamine [2]: 0%; Activity [4]: 1.13; Polyamine [5]: 0%; Polyamine [7]: 12%; Polyamine [8]: 14%; Polyamine [9]: 0%; Activity [13]: 0.4; Polyamine [14]: 0%
CCCNCCCNCCCCNCCCNCCC | 72 | 52 | – | – | 500 | 5.64 | – | – | – | – | – | Activity [15]: 1.12; Polyamine [16]: 43%; Polyamine [17]: 9%; Polyamine [18]: 0%; Activity [19]: 1.09; Polyamine [20]: 64%; Polyamine [21]: 0%; Polyamine [22]: 18%
CCNCCCNCCCCNCCCN | 27 | – | – | – | 150 | – | – | – | – | – | – | Activity [29]: 10%
